Active and inactive are the calls of the source. No cut-off for these calls is given here.
Assays:
[1] = system: HT-29; test: Cytotoxicity against human HT-29 cells assessed as inhibition of cell growth at 4 uM incubated for 72 hrs by SiR-DNA/CellTox Green Dye based fluorescence analysis; assay type: toxicity; conditions: ht-29, 72 h
Procedure, shortened: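 Single-agent control at 4 µM, no anticancer drug. 500 cells/well with SiR-DNA and CellTox Green; imaged at addition and 72 h. Live count = total nuclei minus dead cells, expressed as percent growth. Three technical replicates.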

[2] = system: SK-HEP1; test: Coadjutant activity against multidrug resistance in human SK-HEP1 cells assessed as potentiation of cisplatin-induced cell growth inhibition at 4 uM incubated for 72 hrs in presence of 0.1 to 100 uM cisplatin by SiR-DNA/CellTox Green Dye based fluorescence analysis; assay type: functional
Procedure, shortened: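 Cisplatin co-treatment, 72 h imaging growth assay (SiR-DNA nuclei minus CellTox Green dead cells, 500 cells/well, phenol-red-free medium). Combinations: inhibitor fixed with cisplatin 0.1–100 µM, or cisplatin fixed at 0.25 µM with inhibitor 0.25–4 µM. Three technical replicates, mean ± SD; two-tailed t-test.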

[3] = system: HCT-116 (Homo sapiens); test: Coadjutant activity against multidrug resistance in human HCT-116 cells assessed as potentiation of cisplatin-induced cell growth inhibition at 0.25 to 4 uM incubated for 72 hrs in presence of 0.25 uM cisplatin by SiR-DNA/CellTox Green Dye based fluorescence analysis; conditions: dose 0.25-4 µM

SMILES: O=C(Nc1ccccc1)c1ccccc1OCc1nc2cc3cccnc3cc2nc1COc1ccccc1C(=O)Nc1ccccc1
- Activity [1]: Non-Toxic
- Activity [2]: inactive
- Activity [3]: inactive

— ChEMBL document CHEMBL5608187, “Discovery of pyridoquinoxaline-based new P-gp inhibitors as coadjutant against Multi Drug Resistance in cancer” (Eur J Med Chem, 2024)
